Data published in publication PMC3815528 (Molecular nutrition & food research, 2013).

What was measured:
[1] = Metabolic profile of [6]-shogaol in monkey liver microsomes; type: in vitro ADME, cynomolgus monkey; conditions: monkey liver microsomes 0.5 mg/mL, [6]-shogaol 50 µM, 30 min
Outline: (§1)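 Microsomes in 100 mM potassium phosphate buffer with an NADPH-regenerating system were preincubated 5 min at 37°C. Reaction was started with test compound (DMSO, final ≤1% v/v) and run 30 min at 37°C, then stopped with an equal volume of ice-cold acetonitrile containing 2% acetic acid. After centrifugation at 13,000g for 10 min, supernatant went to C18 HPLC with electrochemical array detection, read at the 300 mV channel.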

[2] = Metabolic profile of [6]-shogaol in dog liver microsomes; type: in vitro ADME, beagle dog; conditions: dog liver microsomes 0.5 mg/mL, [6]-shogaol 50 µM, 30 min
Outline: as §1

[3] = Kinetic study of [6]-shogaol metabolism to M6 in human liver microsomes; type: in vitro ADME; conditions: probe [6]-shogaol (substrate)
[4] = Kinetic study of [6]-shogaol metabolism to M6 in mouse liver microsomes; type: in vitro ADME, CD-1 mouse; conditions: mouse liver microsomes 0.1 mg/mL, [6]-shogaol 7.8 to 2000 µM, 30 min
[5] = Metabolic profile of [6]-shogaol in human liver microsomes; type: in vitro ADME; conditions: human liver microsomes 0.5 mg/mL, [6]-shogaol 50 µM, 30 min
[6] = Metabolic profile of [6]-shogaol in mouse liver microsomes; type: in vitro ADME, CD-1 mouse; conditions: mouse liver microsomes 0.5 mg/mL, [6]-shogaol 50 µM, 30 min
Outline: as §1

[7] = Metabolic profile of [6]-shogaol in rat liver microsomes; type: in vitro ADME, Sprague-Dawley rat; conditions: rat liver microsomes 0.5 mg/mL, [6]-shogaol 50 µM, 30 min
Outline: as §1

[8] = Kinetic study of [6]-shogaol metabolism to M6 in dog liver microsomes; type: in vitro ADME, beagle dog; conditions: dog liver microsomes 0.1 mg/mL, [6]-shogaol 7.8 to 2000 µM, 30 min
[9] = tested on: HCT-116 human colon cancer cells; assay: Induction of apoptosis; type: cell-based; conditions: HCT-116, 10 µM compound, 24 hours
Outline: (§2)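 Cells in McCoy's 5A with 10% FBS, 1% penicillin/streptomycin and 1% glutamine were seeded at 5000 cells/well and allowed to attach overnight at 37°C. They were then exposed to test compound in DMSO, diluted in medium, for 24 h. Lysates were spun at 300 g for 10 min and run in a histone–DNA sandwich ELISA (anti-histone-biotin/anti-DNA-POD, 2 h RT; ABTS 15 min; A430). Triplicate; fold over DMSO control, mean ± SD.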

[10] = tested on: H-1299 human lung cancer cells; assay: MTT growth inhibition, human lung cancer cells; type: cell-based; conditions: read-out: IC50, cell viability (MTT); H-1299, 24 hours, 0 to 80 µM
[11] = tested on: HCT-116 human colon cancer cells; assay: MTT growth inhibition, human colon cancer cells; type: cell-based; conditions: read-out: IC50, cell viability (MTT); HCT-116, 24 hours, 0 to 80 µM
[12] = tested on: H-1299 human lung cancer cells; assay: Induction of apoptosis; type: cell-based; conditions: H-1299, 10 µM compound, 24 hours
Outline: as §2

Compound	Relative abundance of metabolite formed from [6]-shogaol [1]	Relative abundance of metabolite formed from [6]-shogaol [2]	Km at 30 min [3]	Vmax of M6 formation [4]	Relative abundance of metabolite formed from [6]-shogaol [5]	Relative abundance of metabolite formed from [6]-shogaol [6]	Relative abundance of metabolite formed from [6]-shogaol [7]	Vmax of M6 formation [8]	Induction of apoptosis compared to DMSO control [9]	IC50 [10]	IC50 [11]	Induction of apoptosis compared to DMSO control [12]
CCCCCC=CC(O)CCc1ccc(O)c(OC)c1 (stereo not drawn) [M6, 1-(4'-hydroxy-3'-methoxyphenyl)-4-decen-3-ol]	minor metabolite	intermediate relative amount	45.6 µM	4.10 +/− 0.19 nanomoles per minute per milligram liver microsomes	intermediate relative amount	dominant peak	dominant peak	7.33 +/− 0.43 nanomoles per minute per milligram liver microsomes	–	–	–	–
CCCCCCCC(=O)CCc1ccc(O)c(OC)c1 [M11, 1-(4'-hydroxy-3'-methoxyphenyl)-decan-3-one]	minute amounts	very minor product	–	–	major product	minute amounts	very minor product	–	–	–	–	–
CCCCC/C=C/C(=O)/C=C/c1ccc(O)c(OC)c1 [M14, (1E, 4E)-1-(4'-hydroxy-3'-methoxyphenyl)-deca-1,4-dien-3-one]	major metabolite	minor	–	–	smallest amount	minor	minor	–	–	–	–	–
CCCCCCCC(=O)/C=C/c1ccc(O)c(OC)c1 [M15, (E)-1-(4'-hydroxy-3'-methoxyphenyl)-dec-1-en-3-one]	abundant	abundant	–	–	very minor	very minor	very minor	–	–	–	–	–
CCCCC/C=C/C(=O)CCc1ccc(O)c(OC)c1 [[6]-shogaol]	–	–	–	–	–	–	–	–	1 fold	17.3 µM	19.9 µM	~2 fold
